Bioassay records: PubChem, several laboratories
Only some compounds are listed: those with a hit (about 2.1% of all), similar ones and a draw of the others.
bCat nuc transl: beta-catenin nuclear translocation modulation. AID 1665. nuclear translocation activity, % at 5 µM. HeLa beta-catenin nuclear translocation, immunofluorescence imaging. actives 0.3% (n = 190,000);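 active = nuclear translocation activity above 50% at 5 µM, with a well cell count of 50 or more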;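 also: per-cell ratio of nuclear to cytoplasmic median beta-catenin stain intensity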
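Test system: human HeLa cell line; Doses: 5 µM primary, 0.02–20 µM confirmation; Incubation: 24 h compound exposure, 37°C; Detection: beta-catenin immunofluorescence imaging with DAPI; Read-out: beta-catenin nuclear/cytoplasmic ratio, % activation.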
ABCG2 inh: inhibitors of human ABCG2 transporter, ABCB1 counter-screen. IgMXP3 cells, JC-1 efflux, flow cytometry. Q9UNQ0. inhibition, % at 6.6 µM. actives 0.1% (n = 190,000). AID 1325;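 active = inhibition above 80%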
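Test system: IgMXP3 (ABCG2) plus far-red-tagged CCRF-Adr (ABCB1) cells / Amount: 3 million cells/mL in well / Reagent: JC-1 transporter substrate / Timing: 10 min compound exposure, 25 °C / Signal: flow cytometry, 530 nm JC-1 signal / Read-out: percent efflux inhibition, scaled nicardipine 100% to DMSO 0% / Benchmarks: nicardipine as high control, DMSO as low control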
MT stabilize HCS: microtubule stabilizers in HeLa cells | HeLa tubulin immunostaining HCS, 24 h; share of cells brighter than vehicle mean+2SD | % tubulin-high responders, % at 10 µM | actives 0.83% (n = 200,000) | AID 2205;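 active = plate Z-score above 3 for both tubulin-high and condensed-nucleus cell shares, with cell loss under 80%, at 10 µM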;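 also: anti alpha tubulin signal scored within the nucleus-defined area of each cell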
ABCB1 inh: human ABCB1 inhibition, ABCG2 as counter-screen. P08183. CCRF-Adr cells, JC-1 efflux, flow cytometry. actives 0.067% (n = 190,000). inhibition, % at 6.6 µM; in the data active = inhibition above about 40%;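 also: higher value means more JC-1 retained so stronger ABCB1 efflux block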
Arbovirus anti: arbovirus infection inhibition | actives 0.37% (n = 200,000) | AID 1251 | inhibition, % at 10 µM | arbovirus infection cell-based antiviral screen; in the data active = inhibition above about 30%
Autophagy mod: autophagy modulation, high-content screen; MEF GFP-LC3 puncta imaging; test concentration mostly 10 µM; calls only at 10 µM (by protocol); actives 0.98% (n = 190,000); AID 463193;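 active = percentage of spot-positive cells more than 3 SD above its plate mean, without a fluorescence outlier flag or 80% toxicity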
Each line names hits and unclear results; the compound was inactive in the other large screens; ! = not active in a repeat.

COC(=O)c1ccc(NC(=O)Nc2cccc(F)c2)cc1	none
CCOC(=O)c1csc(NC(=O)CCSc2ccccc2)n1	none
COc1ccc(N=C2S/C(=C\c3ccc(N4CCOCC4)o3)C(=O)N2CCc2c[nH]c3ccccc23)cc1	Autophagy mod active (no result: bCat nuc transl)
CCOC(=O)C(=Cc1cc(=O)c(OC)co1)C(=O)OCC	MT stabilize HCS 25
C=CCOc1ccc(C2N3CC4(CC)CN2CC(CC)(C3)C4=O)cc1 (stereo not given)	none
Cc1ccc(NC2=NCC(=O)N2C2CCCC2)cc1C	none
CCOc1cc(/C=C2/NC(=O)NC2=O)cc(Br)c1OCc1ccc(C(=O)O)cc1	Autophagy mod active
CC(C)c1ccc(C(=O)N/N=C/c2cccc(Cl)c2Cl)cc1	none
O=C(CSc1ccc2nnc(-c3ccccn3)n2n1)NCc1ccco1	Autophagy mod active
N#CC(C(=O)NCCc1ccccc1)c1nc2ccccc2nc1N1CCCCC1 (stereo not given)	none
CC(C)Cn1c2c(c(O)c(C(=O)Nc3nc4ccccc4s3)c1=O)CCCC2	none (no result: ABCG2 inh, MT stabilize HCS, ABCB1 inh, Arbovirus anti, Autophagy mod)
Cn1nc(-c2ccc(Cl)cc2)c2cc(C(=O)N3CCN(c4ccccc4)CC3)sc21	none (no result: bCat nuc transl)
O=C1C2C3c4ccccc4C(c4ccccc43)C2C(=O)N1c1ccncc1 (stereo not given)	Autophagy mod active
COc1ccc(-n2c(C)nn(C)c2=O)c(OC)c1	none (no result: bCat nuc transl)
O=C(O)c1ccc(COc2ccc3ccccc3c2/C=C2/NC(=O)N(Cc3ccc(F)cc3)C2=O)cc1	Arbovirus anti 48
CN(C)c1ccc(/C=N/NC(=O)C2COc3ccccc3O2)o1 (stereo not given)	none (no result: bCat nuc transl)
COc1cc(C(=O)OCCN2CCOCC2)ccc1O	none
CCOC(=O)CSc1cccc2cccnc12	Autophagy mod active
COc1ccc(/C=N\NC(=O)c2c(C)nc3ccc(Br)cn23)cc1	bCat nuc transl 53, MT stabilize HCS 20
COc1ccc(O)c(C(=O)c2cnc3nc4ccccc4n3c2)c1	bCat nuc transl 75.5, MT stabilize HCS 28.2
Cc1nnc(N)s1	none (no result: ABCG2 inh, MT stabilize HCS, ABCB1 inh, Arbovirus anti, Autophagy mod)
COc1ccc(-c2cc(C(F)(F)F)nc(SCCC(=O)NCc3ccccc3)n2)cc1	none
O=C(CNc1ccccc1)N/N=C/c1c[nH]c2ccccc12	MT stabilize HCS 16
COCCCNS(=O)(=O)c1ccc(C)cc1	none
CCOC(=O)c1c(NC(=O)c2ccco2)sc2c1CCCC2	none
O=C(NC1CC1)C1=C[C@H](c2ccccc2)C[C@H](OCc2ccc(CO)cc2)O1	none
CCOc1cccc(C(=O)Nc2cccc(-c3nnc(-c4ccccc4)o3)c2)c1	none
CCOc1cc(NC(=S)NCCCN2CCOCC2)c(OCC)cc1NC(=O)c1cccs1	Autophagy mod active
C/C(C/C(C)=C1/SC(=S)NC1=O)=C1\SC(=S)NC1=O	Arbovirus anti 33
CC(=O)c1cccc(N(C(=O)c2ccccn2)C(C(=O)NC2CCCCC2)c2cccs2)c1 (stereo not given)	none
N=C(N)SCc1nc2ccccc2c(=O)n1-c1ccccc1	Arbovirus anti 30!
CCN(CC)c1ccc(/C=N/N=C(N)N)c(O)c1	bCat nuc transl 77, Autophagy mod active
CN(C)CCOc1ncnc2c1oc1ccccc12	none
COc1ccc(-c2csc(Nc3ncccc3C)n2)cc1OC	Arbovirus anti 40.9
CCCn1c2c(c(O)c(C(=O)Nc3nc4ccccc4s3)c1=O)CCCC2	Arbovirus anti 43
N#C/C(=C\c1cn(Cc2ccccc2)c2ccccc12)C(=O)NCc1ccco1	none
COc1ccc(N(CC(=O)Nc2ccc(OC)cc2OC)S(=O)(=O)c2ccccc2)cc1	MT stabilize HCS 8.3
CCOc1ccc(C2CC(=O)NC3=C2C(=O)CCC3)cc1 (stereo not given)	none
COc1cc2c(OC(C)=O)c3c(c(-c4ccc5c(c4)OCO5)c2cc1OC)C(=O)OC3	Autophagy mod active
O=c1[nH]c(=O)n([C@H]2C[C@H](O)[C@@H](CO)O2)cc1C(F)(F)F	Autophagy mod active (no result: bCat nuc transl)
CCN(CC)c1nc2ccccc2nc1C(C#N)C(=O)NCCc1ccccc1 (stereo not given)	Autophagy mod active
CC(C)(C)CC(C)(C)NC(=S)Nc1ccc(S(=O)(=O)N2CCOCC2)cc1	none
CC(C)Oc1ccccc1C1CC(=O)Nc2cc3c(cc21)OCO3 (stereo not given)	MT stabilize HCS 21
COC(=O)c1ccccc1NC(=O)CN1CCC(n2nnc3cc(F)ccc32)CC1	Arbovirus anti 40
N#Cc1c(NC(=O)c2ccccc2)sc2c1CCCCC2	none
Oc1ccc(F)cc1-c1cc(-c2ccc3c(c2)OCCO3)n[nH]1	Arbovirus anti 32
O=C(Nc1cccc(F)c1)NC1CC2CCCC(C1)N2C1CC1 (stereo not given)	none
Nc1ccc(C(=O)N/N=C\C=C\c2ccc([N+](=O)[O-])cc2)cc1	Autophagy mod active
COc1cc2c(cc1OC)C(c1ccc3c(c1)OCO3)CC(=O)N2 (stereo not given)	none (no result: bCat nuc transl)
Cc1ccc(-c2nnc(OCCN3CCOCC3)c3ccccc23)cc1	none
COc1cccc(-n2nnnc2SCC(=O)Nc2cccc(NC(C)=O)c2)c1	none
COc1ccc(NS(=O)(=O)c2ccc(C)c(NC(=O)c3ccc(C)c(S(=O)(=O)N4CCOCC4)c3)c2)cc1	none
COc1ccc(NC(=S)NNc2ccc([N+](=O)[O-])cc2S(=O)(=O)Nc2ccc(C)cc2C)cc1	none
CSC1=NC(C(Cl)(Cl)Cl)N=C(c2ccccc2)N1 (stereo not given)	bCat nuc transl 75, MT stabilize HCS 15
O=C(c1ccco1)N1CCN(C(=O)c2cc3c(=O)oc4ccccc4c3s2)CC1	Autophagy mod active
CC(=O)N1c2ccccc2C(C)=CC1(C)C	none (no result: ABCG2 inh, MT stabilize HCS, ABCB1 inh, Arbovirus anti, Autophagy mod)
COc1ccc(CCNc2cc(N3CCN(C(=O)c4ccccc4F)CC3)ccc2[N+](=O)[O-])cc1OC	Autophagy mod active
O=c1[nH]c2cc3c(cc2cc1CN(Cc1ccco1)C(=S)NCC1CCCO1)OCCO3 (stereo not given)	MT stabilize HCS 22
